Source: ChEMBL document CHEMBL1777669, “Synthesis of substituted triazolyl curcumin mimics that inhibit RANKL-induced osteoclastogenesis” (Bioorg Med Chem Lett, 2011)

These compounds were tested on RAW264.7 (assay: Antiresorptive activity in mouse RAW264.7 cells assessed as inhibition of RANKL-induced osteoclastogenesis after 4 days by TRAP assay). Conditions: not given.
Format: functional, cell-based
Procedure, shortened: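 RAW264.7 cells, maintained in DMEM with 10% FBS and penicillin/streptomycin at 37 °C under 5% CO₂, were seeded at 1 × 10³ cells/well in α-MEM. On day 4, cells were fixed in 10% formalin (10 min) and 95% ethanol (1 min), then dried. TRAP activity was measured with 5 mM p-nitrophenylphosphate in 50 mM citrate buffer (pH 4.6, 10 mM tartrate) for 30 min, stopped with 0.1 N NaOH, and read at 410 nm.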

Question: Which inhibition does the source give for `COc1ccc(/C=C/C(=O)c2cccc(-n3cc(-c4ccc(C)cc4)nn3)c2)cc1O` here?
Answer: Dose-dependent effect

Question: How did the inhibition turn out when `COc1cc(/C=C/C(=O)c2cccc(-n3cc(-c4ccccc4C(F)(F)F)nn3)c2)ccc1O` was run?
Answer: Dose-dependent effect

Question: Which inhibition does the source give for `COc1ccc(/C=C/C(=O)c2cccc(-n3cc(-c4ccccc4)nn3)c2)cc1O` here?
Answer: Dose-dependent effect

Question: `COc1ccc(/C=C/C(=O)c2cccc(N=[N+]=[N-])c2)cc1O` was tested. Which inhibition did it give?
Answer: Dose-dependent effect

Same assay, conditions: RAW264.7, 96 h

Question: How did the IC50 turn out when `COc1cc(/C=C/C(=O)c2cccc(-n3cc(-c4ccc(C)cc4)nn3)c2)ccc1O` was run?
Answer: 15.4 µM

Question: How did the IC50 turn out when `COc1cc(/C=C/C(=O)c2cccc(-n3cc(C(C)(C)O)nn3)c2)ccc1O` was run?
Answer: 19.8 µM

Question: With `C=C(C)c1cn(-c2cccc(C(=O)/C=C/c3ccc(O)c(OC)c3)c2)nn1` as the compound, how does the IC50 read?
Answer: 9.79 µM

Question: How did the IC50 turn out when `C=C(C)c1cn(-c2cccc(C(=O)/C=C/c3ccc(OC)c(O)c3)c2)nn1` was run?
Answer: 7.76 µM

Question: Which IC50 does the source give for `COc1ccc(/C=C/C(=O)c2cccc(-n3cc(-c4ccc(Br)cc4)nn3)c2)cc1O` here?
Answer: 6.57 µM

Question: How did the IC50 turn out when `COc1cc(/C=C/C(=O)c2cccc(-n3cc(-c4ccc(Br)cc4)nn3)c2)ccc1O` was run?
Answer: 19.1 µM

Question: How did the IC50 turn out when `COc1ccc(/C=C/C(=O)c2cccc(-n3cc(-c4ccc(C)cc4)nn3)c2)cc1O` was run?
Answer: 1.7 µM

Question: Which IC50 does the source give for `COc1ccc(/C=C/C(=O)c2cccc(-n3cc(-c4ccc(F)cc4)nn3)c2)cc1O` here?
Answer: 2.5 µM

Question: For `COc1ccc(-c2cn(-c3cccc(C(=O)/C=C/c4ccc(OC)c(O)c4)c3)nn2)cc1`, which IC50 is on record?
Answer: 6.29 µM

Question: How did the IC50 turn out when `COc1cc(/C=C/C(=O)c2cccc(-n3cc(-c4ccccc4C(F)(F)F)nn3)c2)ccc1O` was run?
Answer: 5.07 µM

Question: For `COc1cc(/C=C/C(=O)c2cccc(-n3cc(-c4cc(F)cc(F)c4)nn3)c2)ccc1O`, which IC50 is on record?
Answer: 22.8 µM

Question: Which IC50 does the source give for `COc1cc(/C=C/C(=O)c2cccc(-n3cc(-c4ccccc4)nn3)c2)ccc1O` here?
Answer: 16.8 µM

Question: Which IC50 does the source give for `COc1ccc(/C=C/C(=O)c2cccc(-n3cc(-c4cccc(Cl)c4)nn3)c2)cc1O` here?
Answer: 6.61 µM

Question: `CCCCCc1ccc(-c2cn(-c3cccc(C(=O)/C=C/c4ccc(OC)c(O)c4)c3)nn2)cc1` was tested. Which IC50 did it give?
Answer: > 30 µM

Question: How did the IC50 turn out when `COc1cc(/C=C/C(=O)c2cccc(N=[N+]=[N-])c2)ccc1O` was run?
Answer: 7.11 µM

Question: Which IC50 does the source give for `COc1ccc(-c2cn(-c3cccc(C(=O)/C=C/c4ccc(O)c(OC)c4)c3)nn2)cc1` here?
Answer: 7.9 µM

Question: How did the IC50 turn out when `COc1ccc(/C=C/C(=O)c2cccc(-n3cc(-c4ccccc4)nn3)c2)cc1O` was run?
Answer: 1.51 µM

Question: `COc1ccc(/C=C/C(=O)c2cccc(-n3cc(C(C)(C)O)nn3)c2)cc1O` was tested. Which IC50 did it give?
Answer: 17.1 µM

Question: With `COc1ccc(/C=C/C(=O)c2cccc(-n3cc(-c4ccccc4C(F)(F)F)nn3)c2)cc1O` as the compound, how does the IC50 read?
Answer: 9.12 µM

Question: For `COc1cc(/C=C/C(=O)c2cccc(-n3cc(-c4cccc(Cl)c4)nn3)c2)ccc1O`, which IC50 is on record?
Answer: 14.3 µM

Question: With `CCCCCc1ccc(-c2cn(-c3cccc(C(=O)/C=C/c4ccc(O)c(OC)c4)c3)nn2)cc1` as the compound, how does the IC50 read?
Answer: 5.78 µM

Question: `COc1cc(/C=C/C(=O)c2cccc(-n3cc(-c4ccc(F)cc4)nn3)c2)ccc1O` was tested. Which IC50 did it give?
Answer: 6.45 µM

Question: For `COc1ccc(/C=C/C(=O)c2cccc(N=[N+]=[N-])c2)cc1O`, which IC50 is on record?
Answer: 1.96 µM

Question: How did the IC50 turn out when `COc1ccc(/C=C/C(=O)c2cccc(-n3cc(-c4cc(F)cc(F)c4)nn3)c2)cc1O` was run?
Answer: 7.14 µM
